Tests used:
TRPML1(NC) = TRPML1(NC) (Homo sapiens, UniProt Q9GZU1); test: Fura-2 calcium imaging, HEK293 cells expressing TRPML1; assay type: cell-based; settings: 10 µM, plasma membrane-localized TRPML1 variant
How it was run: (§1)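 HEK293 cells were transiently transfected (Genejammer) with the human channel construct or YFP control and measured 24 h later. Cells on glass coverslips were loaded with 4 µM fura-2-AM in bath solution (mM: 138 NaCl, 6 KCl, 2 MgCl2, 2 CaCl2, 10 HEPES, 5.5 D-glucose; pH 7.4). Compounds were applied at 10 µM and the F340/F380 ratio recorded. Values are mean ± SEM, n≥3.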

danio rerio TRPN1 = danio rerio TRPN1 (Danio rerio, UniProt Q7T1G6); assay type: cell-based
danio rerio TRPN1, sequence (Q7T1G6 1-1614): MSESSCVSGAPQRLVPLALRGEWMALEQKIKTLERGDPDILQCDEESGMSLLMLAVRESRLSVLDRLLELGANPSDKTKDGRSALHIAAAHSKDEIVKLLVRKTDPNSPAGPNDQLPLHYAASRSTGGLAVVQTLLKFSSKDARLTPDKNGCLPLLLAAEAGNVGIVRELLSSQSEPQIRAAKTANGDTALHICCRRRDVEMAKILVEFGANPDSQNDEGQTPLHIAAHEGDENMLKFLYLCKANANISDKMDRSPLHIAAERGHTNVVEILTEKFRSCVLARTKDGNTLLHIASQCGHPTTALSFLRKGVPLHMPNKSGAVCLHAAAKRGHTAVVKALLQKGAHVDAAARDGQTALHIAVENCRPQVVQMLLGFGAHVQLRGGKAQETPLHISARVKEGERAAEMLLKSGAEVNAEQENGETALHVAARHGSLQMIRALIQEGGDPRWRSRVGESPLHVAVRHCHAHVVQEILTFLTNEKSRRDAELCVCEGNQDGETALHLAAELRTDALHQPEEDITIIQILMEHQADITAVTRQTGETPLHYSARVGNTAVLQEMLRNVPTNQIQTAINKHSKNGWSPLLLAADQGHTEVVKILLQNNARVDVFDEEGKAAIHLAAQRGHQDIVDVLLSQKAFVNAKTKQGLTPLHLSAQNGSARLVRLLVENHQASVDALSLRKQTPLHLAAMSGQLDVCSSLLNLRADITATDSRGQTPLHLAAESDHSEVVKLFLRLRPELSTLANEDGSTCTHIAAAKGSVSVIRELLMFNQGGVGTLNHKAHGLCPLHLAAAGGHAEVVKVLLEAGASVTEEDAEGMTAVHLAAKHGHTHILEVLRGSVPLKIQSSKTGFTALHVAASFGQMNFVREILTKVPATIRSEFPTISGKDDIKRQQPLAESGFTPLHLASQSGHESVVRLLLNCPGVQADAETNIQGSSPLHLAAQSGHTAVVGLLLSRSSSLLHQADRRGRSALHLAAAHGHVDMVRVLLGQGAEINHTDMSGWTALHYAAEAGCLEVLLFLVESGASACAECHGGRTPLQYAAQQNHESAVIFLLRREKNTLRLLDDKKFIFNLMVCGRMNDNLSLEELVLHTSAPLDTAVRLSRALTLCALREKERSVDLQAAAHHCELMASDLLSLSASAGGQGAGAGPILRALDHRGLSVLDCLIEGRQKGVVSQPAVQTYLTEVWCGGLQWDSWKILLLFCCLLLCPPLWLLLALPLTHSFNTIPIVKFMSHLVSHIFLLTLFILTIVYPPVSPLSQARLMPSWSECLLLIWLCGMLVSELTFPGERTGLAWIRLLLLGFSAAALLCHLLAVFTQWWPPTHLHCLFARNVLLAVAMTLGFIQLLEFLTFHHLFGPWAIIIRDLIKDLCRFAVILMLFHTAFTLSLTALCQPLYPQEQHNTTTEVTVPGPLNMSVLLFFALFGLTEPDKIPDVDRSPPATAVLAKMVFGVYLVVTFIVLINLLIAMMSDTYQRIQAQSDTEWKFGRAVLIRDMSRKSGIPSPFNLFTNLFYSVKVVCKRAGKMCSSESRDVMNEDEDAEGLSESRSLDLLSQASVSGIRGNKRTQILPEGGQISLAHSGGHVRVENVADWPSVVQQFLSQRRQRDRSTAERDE
How it was run: (§2)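 HEK293 lines stably expressed YFP-fused human TRPML3 or zebrafish TRPN1 (G418 0.8 mg/ml, twice subcloned) and were plated at 1,500 cells/well for 23 h at 37 °C. After Fluo-8 loading (1 h 37 °C, 30 min RT), a 5 s basal read and 120 s post-addition read were taken. Max/basal ratios were normalized to DMSO and carbachol (87 µM).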

TRPML3 [1] = target: T1, TRPML3 (Homo sapiens, UniProt Q8TDD5); test: Fura-2 calcium imaging, HEK293 cells transiently expressing TRPML3; assay type: cell-based
T1 sequence (Q8TDD5 1-553): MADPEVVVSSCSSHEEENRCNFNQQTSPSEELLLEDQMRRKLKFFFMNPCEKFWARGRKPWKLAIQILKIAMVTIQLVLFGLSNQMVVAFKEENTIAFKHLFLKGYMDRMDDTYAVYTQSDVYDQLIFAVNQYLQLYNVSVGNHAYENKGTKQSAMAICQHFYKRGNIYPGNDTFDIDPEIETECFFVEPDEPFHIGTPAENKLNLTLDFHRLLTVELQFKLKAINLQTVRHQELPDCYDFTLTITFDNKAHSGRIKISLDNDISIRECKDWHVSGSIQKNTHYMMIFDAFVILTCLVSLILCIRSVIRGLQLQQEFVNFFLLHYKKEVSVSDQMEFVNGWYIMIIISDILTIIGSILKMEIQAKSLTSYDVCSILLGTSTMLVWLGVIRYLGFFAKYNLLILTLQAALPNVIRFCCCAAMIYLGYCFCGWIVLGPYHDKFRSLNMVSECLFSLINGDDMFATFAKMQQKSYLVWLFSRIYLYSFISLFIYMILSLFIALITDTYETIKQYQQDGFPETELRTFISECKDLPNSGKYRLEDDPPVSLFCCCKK
How it was run: as §1

[2] = test system: TRPM2, TRPV2, TRPC3, TRPN1, TRPA1; test: Fura-2 calcium imaging selectivity, HEK293 cells expressing other TRP channels; assay type: cell-based
How it was run: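 HEK293 cells were transiently transfected (Genejammer) with expression vectors for each TRP channel and measured 24 h later. Cells on coverslips were loaded with 4 μM fura-2-AM in bath solution (mM: 138 NaCl, 6 KCl, 2 MgCl₂, 2 CaCl₂, 10 HEPES, 5.5 D-glucose, pH 7.4). [Ca²⁺]i increases to 10 µM test compound were imaged on a monochromator-based system.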

TRPML3 [3] = target: T1, TRPML3; assay type: cell-based; settings: HEK293, read-out: Max % Activation (TRPML3)
How it was run: as §2

cochlear hair cells = test: Recording from acutely isolated cochlear hair cells; assay type: cell-based, rat; settings: up-to 100 µM; in SBS, SN-2 also in ELS
[4] = target: T2, TRPML3 coexpressed with TRPML1 (Homo sapiens, UniProt Q8TDD5); test: Calcium imaging, HEK293 cells coexpressing TRPML3 with TRPML1; assay type: cell-based; settings: 10 µM
T2 sequence (Q8TDD5 1-553): T1 sequence (Q8TDD5 1-553)
How it was run: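 Human TRPML3 and TRPML1 were transiently coexpressed in HEK293 cells (Genejammer) and imaged 24 h post-transfection. Cells on glass coverslips were loaded with 4 μM fura-2-AM in bath solution (mM: 138 NaCl, 6 KCl, 2 MgCl₂, 2 CaCl₂, 10 HEPES, 5.5 D-glucose, pH 7.4) and read on a monochromator imaging system. Test compound was 10 μM. Mean ± SEM, n≥3 independent experiments, 20–30 cells each.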

TRPML3 [5] = assay type: cell-based
How it was run: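 Whole-cell recordings used HEK293 cells expressing TRPML3 with 100% series-resistance compensation. Pipette solution (mM): 140 CsCl, 10 HEPES, 3 ATP-Na, 1 BAPTA, 2 MgCl2; pH 7.2. Compound at 10 µM was perfused in endolymph-like solution (mM: 2 NaCl, 150 KCl, 0.25 CaCl2, 10 HEPES, 10 glucose; pH 7.4) or in standard bath. Inward current at −80 mV was normalized to capacitance.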

[6] = test system: melanocytes expressing dynamin; test: Calcium imaging, melanocytes transfected with wild type dynamin; assay type: cell-based, human; settings: 30 µM
How it was run: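 Human epidermal melanocytes (medium 254 plus HMGS) were transfected with wild-type dynamin, DynK44A or YFP control. Intracellular Ca2+ was imaged after applying compounds at 30 µM each. Data are mean ± SEM from at least 3 independent experiments of 20–30 cells each.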

TRPML3 [7] = target: T1, TRPML3; test: Whole-cell patch-clamp, HEK293 cells transiently transfected with TRPML3; assay type: cell-based
How it was run: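 Whole-cell patch clamp was done on HEK293 cells 24 h after transient transfection with human TRPML3 or YFP; constitutively active TRPML3(A419P) cells served as positive control. Bath solution (mM): 138 NaCl, 5.4 KCl, 2 MgCl2, 2 CaCl2, 10 HEPES, 10 d-glucose; pH 7.4. Pipette solution (mM): 140 CsCl, 10 HEPES, 3 ATP-Na, 1 BAPTA, 2 MgCl2; pH 7.2. Compounds at 10 µM were perfused. Capacitance-normalized current at −80 mV is reported as mean ± SEM, n≥3.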

TRPML3 [8] = target: T1, TRPML3; test: Excised; assay type: cell-based
[9] = test system: primary human epidermal melanocytes; test: Calcium imaging in primary human epidermal melanocytes; assay type: cell-based; settings: concentrations up-to 100 µM; SN-2 at 30 µM and 100 µM
How it was run: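 Primary neonatal human epidermal melanocytes were cultured in medium 254 with HMGS at 37 °C and 5% CO2. Intracellular Ca2+ was imaged after applying compounds at 100 µM, with one compound also at 30 µM. Data are mean ± SEM from more than 3 independent experiments of 20–30 cells each.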

TRPML3 [10] = target: T1, TRPML3; test: Whole-cell patch-clamp with intracellular application; assay type: cell-based

TRPML1(NC), sequence (Q9GZU1 17-572 limits assumed): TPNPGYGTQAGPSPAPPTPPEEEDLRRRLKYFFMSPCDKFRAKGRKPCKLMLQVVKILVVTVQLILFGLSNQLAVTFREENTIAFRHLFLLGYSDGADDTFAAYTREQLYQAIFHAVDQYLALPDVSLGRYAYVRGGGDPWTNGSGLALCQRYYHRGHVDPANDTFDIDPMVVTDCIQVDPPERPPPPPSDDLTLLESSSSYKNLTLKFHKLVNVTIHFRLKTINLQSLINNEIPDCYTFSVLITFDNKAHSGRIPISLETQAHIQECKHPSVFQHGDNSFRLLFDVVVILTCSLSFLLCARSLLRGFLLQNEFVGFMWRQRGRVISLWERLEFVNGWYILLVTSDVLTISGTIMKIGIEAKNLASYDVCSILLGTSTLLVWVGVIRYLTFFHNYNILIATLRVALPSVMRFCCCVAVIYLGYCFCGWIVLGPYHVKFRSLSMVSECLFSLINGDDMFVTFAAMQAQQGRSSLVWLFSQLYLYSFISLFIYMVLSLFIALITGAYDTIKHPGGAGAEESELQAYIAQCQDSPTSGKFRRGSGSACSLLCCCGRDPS

activation of mutant TRPML1(NC) isoform (TRPML1(NC)): did not show any activity | EC50 (danio rerio TRPN1): > 29.9 µM | Emax (danio rerio TRPN1; HEK293, read-out: Max % Activation (Control)): 3 ± 1% | ⊗F340/F380 (TRPML3) (TRPML3 [1]; 10 µM compound, mean ±SEM (n≥3)): 1.08 ±0.05 | Emax (TRPML3 [3]): 149 ± 11% | nA/pF (-80 mV) (TRPML3) (TRPML3 [7]; current density at −80 mV, 10 µM in standard bath solution, mean ±SEM (n≥3)): −0.30 ±0.07 nA/pF | conductance of TRPML3 channels (TRPML3 [8]; activated with 10 µM SN-2, at −80 mV, estimate): approximately 10 pS | TRPML3 activity in excised patches (TRPML3 [8]; patches held at −80 mV): markedly increased TRPML3 activity | cell membrane permeability (TRPML3 [10]; inferred from intracellular infusion experiment): not cell permeant
SMILES: Cc1cc(C)c(C2=NOC3C4CCC(C4)C23)c(C)c1 (stereo not shown) [SN-2, 5-mesityl-3-oxa-4-azatricyclo[5.2.1.0∼2,6∼]dec-4-ene]
kinetics of intracellular calcium increase (TRPML3 [1]; TRPML3-transfected HEK293 cells): much more rapid increase than the other compounds | activation of other TRP channels tested [2]: did not show any activity on other TRP channels | TRPML3 channel activity in cochlear hair cells (cochlear hair cells): Neither compound at concentrations of up-to 100 µM, with or without endolymph-like extracellular solution, elicited TRPML3 channel activity | calcium imaging response when TRPML1 was coexpressed with TRPML3 [4]: strong reduction of the calcium imaging responses | increase in current densities, compound + ELS vs ELS alone or compound in SBS (TRPML3 [5]; 10 µM compound, ELS 2 mM Na+, 150 mM K+): ≤ 10 fold | average current densities, compound + ELS (TRPML3 [5]; 10 µM, at −80 mV): up to 3 nA/pF | response in melanocytes expressing wild type dynamin [6]: reduction of the response | average current density relative to constitutively active TRPML3 A419P (TRPML3 [7]; whole-cell, −80 mV): comparable to average current densities obtained from cells expressing the constitutively active varitint-waddler mutant isoform A419P | [Ca2+]i response in primary human epidermal melanocytes [9]: elicited a stronger response | response to intracellular application (infusion) (TRPML3 [10]; whole-cell, −80 mV): did not elicit a response when infused into the cells

Source: paper PMC2834294 (Chemistry & biology, 2010)
